Measured values: ChEMBL document CHEMBL1148701, “Design and synthesis of a new class of selective integrin alpha5beta1 antagonists” (J Med Chem, 2007)

Columns and labels:
[1] = biological target: T1, Integrin alpha-5/beta-1 (Homo sapiens, UniProt P05556+P08648); test: Inhibition of integrin alpha-5-beta-1 receptor by ELISA; assay type: protein-complex assay
Method in brief: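 Wells coated overnight at 4°C with fibronectin (0.25 µg/mL) at pH 9.6, then blocked with 3% BSA. Bound integrin was detected with anti-human-Fc-HRP, TMB, A450. IC50 was taken from the curve turning point.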

[2] = biological target: Integrin alpha-V/beta-3 (Homo sapiens, UniProt P05106+P06756); test: Inhibition of integrin alpha-V-beta-3 receptor by ELISA; assay type: protein-complex assay
Sequence of Integrin alpha-V/beta-3 (P05106 27-788 limits assumed): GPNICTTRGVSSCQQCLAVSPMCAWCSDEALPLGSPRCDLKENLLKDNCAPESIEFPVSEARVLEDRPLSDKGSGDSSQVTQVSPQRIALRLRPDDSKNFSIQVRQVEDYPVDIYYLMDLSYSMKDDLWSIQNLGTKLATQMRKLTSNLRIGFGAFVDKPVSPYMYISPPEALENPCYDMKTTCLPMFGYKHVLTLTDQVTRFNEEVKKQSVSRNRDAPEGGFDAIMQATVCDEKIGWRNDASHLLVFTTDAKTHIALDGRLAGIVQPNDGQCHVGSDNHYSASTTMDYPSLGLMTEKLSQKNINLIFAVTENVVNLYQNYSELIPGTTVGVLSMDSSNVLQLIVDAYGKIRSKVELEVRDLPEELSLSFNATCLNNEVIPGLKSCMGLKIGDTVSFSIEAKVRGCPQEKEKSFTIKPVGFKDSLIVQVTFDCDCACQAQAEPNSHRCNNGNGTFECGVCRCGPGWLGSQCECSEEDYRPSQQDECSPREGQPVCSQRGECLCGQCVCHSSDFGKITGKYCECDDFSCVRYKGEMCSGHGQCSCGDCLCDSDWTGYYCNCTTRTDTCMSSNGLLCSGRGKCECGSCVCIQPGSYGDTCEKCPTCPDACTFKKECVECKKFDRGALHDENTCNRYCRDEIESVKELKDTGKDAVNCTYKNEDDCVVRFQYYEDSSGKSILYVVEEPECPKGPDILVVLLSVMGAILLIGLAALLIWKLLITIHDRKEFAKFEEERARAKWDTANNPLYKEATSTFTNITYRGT
Sequence of Integrin alpha-V/beta-3 (P06756 31-889 limits assumed): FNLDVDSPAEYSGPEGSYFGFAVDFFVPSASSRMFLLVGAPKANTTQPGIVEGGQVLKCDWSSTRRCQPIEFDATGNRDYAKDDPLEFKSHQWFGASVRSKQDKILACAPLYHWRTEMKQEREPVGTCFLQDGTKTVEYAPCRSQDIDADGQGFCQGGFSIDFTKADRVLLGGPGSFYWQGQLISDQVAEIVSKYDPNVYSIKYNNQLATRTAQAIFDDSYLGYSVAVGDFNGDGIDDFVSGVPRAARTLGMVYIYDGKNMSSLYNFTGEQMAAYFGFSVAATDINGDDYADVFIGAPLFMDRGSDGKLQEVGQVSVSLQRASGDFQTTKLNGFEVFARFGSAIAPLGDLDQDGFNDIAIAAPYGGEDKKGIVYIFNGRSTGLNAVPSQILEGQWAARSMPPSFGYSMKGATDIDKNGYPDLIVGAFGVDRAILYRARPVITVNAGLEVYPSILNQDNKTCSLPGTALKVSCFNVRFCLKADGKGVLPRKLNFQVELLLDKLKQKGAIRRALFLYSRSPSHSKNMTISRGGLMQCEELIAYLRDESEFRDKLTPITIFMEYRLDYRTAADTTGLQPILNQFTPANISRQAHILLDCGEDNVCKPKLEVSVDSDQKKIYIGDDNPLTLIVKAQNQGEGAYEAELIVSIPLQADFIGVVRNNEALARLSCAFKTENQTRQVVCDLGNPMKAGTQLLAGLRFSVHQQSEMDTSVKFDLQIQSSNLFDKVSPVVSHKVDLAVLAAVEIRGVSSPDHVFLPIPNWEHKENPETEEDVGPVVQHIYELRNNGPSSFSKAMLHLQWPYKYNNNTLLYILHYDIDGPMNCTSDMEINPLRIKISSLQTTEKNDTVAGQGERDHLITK
Sequence of Integrin alpha-V/beta-3 (P06756 891-1048 limits assumed): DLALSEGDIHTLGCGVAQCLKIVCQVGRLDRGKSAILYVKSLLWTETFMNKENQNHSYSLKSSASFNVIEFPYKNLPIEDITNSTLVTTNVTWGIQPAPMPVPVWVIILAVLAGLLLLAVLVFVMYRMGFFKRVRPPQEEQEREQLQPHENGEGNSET
Method in brief: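 Vitronectin-coated wells (1 µg/mL) were blocked with 3% BSA/PBS-Tween. Soluble αvβ3 (1 µg/mL) was incubated with serially diluted inhibitor for 1 h at RT in Tris/NaCl/MnCl2/BSA buffer. Binding was read with anti-αvβ3 plus anti-mouse-HRP, then TMB, absorbance 450 nm. IC50 was taken at the turning point of the inhibition curve.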

[3] = biological target: Integrin alpha-IIb/beta-3 (Homo sapiens, UniProt P05106+P08514); test: Inhibition of integrin alpha-2b-beta-3 receptor by ELISA; assay type: protein-complex assay
Sequence of Integrin alpha-IIb/beta-3 (P05106 27-788 limits assumed): as the sequence (P05106 27-788 limits assumed) above
Sequence of Integrin alpha-IIb/beta-3 (P08514 32-887 limits assumed): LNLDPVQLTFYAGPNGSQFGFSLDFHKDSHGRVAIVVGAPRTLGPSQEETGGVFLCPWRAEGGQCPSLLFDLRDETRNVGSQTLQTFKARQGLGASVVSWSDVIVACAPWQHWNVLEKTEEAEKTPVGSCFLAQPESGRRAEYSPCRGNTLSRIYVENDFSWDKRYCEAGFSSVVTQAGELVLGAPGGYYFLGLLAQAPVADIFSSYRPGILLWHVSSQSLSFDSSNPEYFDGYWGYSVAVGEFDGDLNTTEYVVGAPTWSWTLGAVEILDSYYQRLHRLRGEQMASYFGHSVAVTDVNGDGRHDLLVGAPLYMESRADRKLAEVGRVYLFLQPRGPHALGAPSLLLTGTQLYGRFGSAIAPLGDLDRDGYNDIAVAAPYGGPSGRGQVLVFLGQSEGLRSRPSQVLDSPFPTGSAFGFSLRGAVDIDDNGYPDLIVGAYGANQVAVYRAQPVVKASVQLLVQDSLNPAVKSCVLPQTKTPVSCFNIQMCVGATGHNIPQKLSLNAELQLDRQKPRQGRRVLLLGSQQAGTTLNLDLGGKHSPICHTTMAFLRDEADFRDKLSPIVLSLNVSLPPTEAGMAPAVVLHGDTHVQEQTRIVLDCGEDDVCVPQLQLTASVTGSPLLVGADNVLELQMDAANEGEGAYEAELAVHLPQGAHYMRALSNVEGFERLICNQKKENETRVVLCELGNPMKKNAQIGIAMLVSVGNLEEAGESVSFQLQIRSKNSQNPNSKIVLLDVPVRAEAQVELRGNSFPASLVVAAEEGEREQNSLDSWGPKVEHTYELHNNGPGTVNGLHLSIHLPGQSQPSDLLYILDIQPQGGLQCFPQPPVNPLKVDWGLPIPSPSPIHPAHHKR
Sequence of Integrin alpha-IIb/beta-3 (P08514 891-1039 limits assumed): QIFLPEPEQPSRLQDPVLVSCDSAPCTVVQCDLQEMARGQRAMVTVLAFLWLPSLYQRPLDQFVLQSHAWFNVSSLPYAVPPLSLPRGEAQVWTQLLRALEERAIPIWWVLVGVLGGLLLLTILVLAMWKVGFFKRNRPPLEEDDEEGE
Method in brief: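 Solid-phase ELISA. Wells coated with fibrinogen (10 µg/mL) and blocked with 3% BSA in PBS/0.1% Tween 20 for 1 h at RT. Soluble αIIbβ3 (5 µg/mL) was incubated with serially diluted inhibitor in Tris pH 7.6, 150 mM NaCl, 1 mM MnCl2/MgCl2/CaCl2, 1 mg/mL BSA for 1 h at RT. Detection used anti-CD41b then anti-mouse-HRP, TMB, A450. IC50 was taken as the curve turning point.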

[4] = biological target: Integrin alpha-V/beta-5 (Homo sapiens, UniProt P06756+P18084); test: Inhibition of integrin alpha-V-beta-5 receptor by ELISA; assay type: protein-complex assay
Method in brief: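 ELISA on vitronectin coating (5 µg/mL). Soluble αvβ5 (1.5 µg/mL) was incubated with serially diluted inhibitor for 1 h at RT in Tris pH 7.6, NaCl, 1 mM each MnCl2/MgCl2/CaCl2, BSA, 0.05% Tween 20. Detection used anti-αvβ5 and anti-mouse-HRP, TMB, A450. IC50 was the inflection point.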

[5] = Inhibition of integrin alpha-3b-beta-1 receptor by ELISA; set-up: species or system Homo sapiens
Method in brief: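 Solid-phase ELISA. Wells coated with laminin (5 µg/mL) and blocked with 3% BSA/PBS-Tween. Soluble α3β1 (2 µg/mL) was incubated with serially diluted inhibitor in Tris pH 7.6, NaCl, 1 mM MnCl2, BSA, 0.05% Tween 20 for 1 h at RT. Detection used polyclonal anti-α3β1 then anti-rabbit-HRP, TMB/H2SO4, absorbance 450 nm. IC50 was taken as the inflection point.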

[6] = Stability in human microsome at 1 uM after 1 hr; assay type: ADME; details: microsomes, read-out: Stability
Method in brief: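 Compound at 1 µM was incubated with human microsomes for 1 h, and the percentage remaining was recorded.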

[7] = species on record: Homo sapiens; test: Selectivity for integrin alpha5beta1 over alpha-3-beta-1 receptor
[8] = species on record: Homo sapiens; test: Selectivity for integrin alpha5beta1 over alphaVbeta3 receptor
[9] = species on record: Homo sapiens; test: Selectivity for integrin alpha-5-beta-1 over alpha2bbeta3 receptor
[10] = species on record: Homo sapiens; test: Selectivity for integrin alpha-5-beta-1 over alphaVbeta5 receptor
[11] = biological target: T1, Integrin alpha-5/beta-1; test: Inhibition of integrin alpha-5-beta-1 receptor expressed in HEK293 cells; assay type: cell-based
Method in brief: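 HEK293 cells with endogenous α5β1 were tested for adhesion to fibronectin. IC50 was determined.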

T1 sequence (P05556 21-798 limits assumed): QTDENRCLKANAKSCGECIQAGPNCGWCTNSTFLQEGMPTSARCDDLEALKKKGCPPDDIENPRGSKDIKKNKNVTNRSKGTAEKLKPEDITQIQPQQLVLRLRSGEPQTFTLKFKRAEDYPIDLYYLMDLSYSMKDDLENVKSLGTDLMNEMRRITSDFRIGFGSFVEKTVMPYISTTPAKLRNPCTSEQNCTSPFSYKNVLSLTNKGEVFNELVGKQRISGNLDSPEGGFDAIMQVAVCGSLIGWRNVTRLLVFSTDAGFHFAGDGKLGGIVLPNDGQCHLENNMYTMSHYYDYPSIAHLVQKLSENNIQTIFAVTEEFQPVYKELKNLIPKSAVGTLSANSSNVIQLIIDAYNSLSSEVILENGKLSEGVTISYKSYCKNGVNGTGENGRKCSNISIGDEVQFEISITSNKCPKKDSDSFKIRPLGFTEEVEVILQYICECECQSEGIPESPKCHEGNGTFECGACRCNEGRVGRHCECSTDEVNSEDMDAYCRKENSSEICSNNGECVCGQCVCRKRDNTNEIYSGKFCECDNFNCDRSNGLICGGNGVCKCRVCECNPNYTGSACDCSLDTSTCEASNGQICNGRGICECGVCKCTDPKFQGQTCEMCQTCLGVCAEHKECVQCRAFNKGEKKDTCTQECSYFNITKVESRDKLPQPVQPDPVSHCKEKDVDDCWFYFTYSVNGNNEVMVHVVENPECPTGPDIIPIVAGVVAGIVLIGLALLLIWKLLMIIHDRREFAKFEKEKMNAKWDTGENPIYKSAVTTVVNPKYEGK
T1 sequence (P08648 42-894 limits assumed): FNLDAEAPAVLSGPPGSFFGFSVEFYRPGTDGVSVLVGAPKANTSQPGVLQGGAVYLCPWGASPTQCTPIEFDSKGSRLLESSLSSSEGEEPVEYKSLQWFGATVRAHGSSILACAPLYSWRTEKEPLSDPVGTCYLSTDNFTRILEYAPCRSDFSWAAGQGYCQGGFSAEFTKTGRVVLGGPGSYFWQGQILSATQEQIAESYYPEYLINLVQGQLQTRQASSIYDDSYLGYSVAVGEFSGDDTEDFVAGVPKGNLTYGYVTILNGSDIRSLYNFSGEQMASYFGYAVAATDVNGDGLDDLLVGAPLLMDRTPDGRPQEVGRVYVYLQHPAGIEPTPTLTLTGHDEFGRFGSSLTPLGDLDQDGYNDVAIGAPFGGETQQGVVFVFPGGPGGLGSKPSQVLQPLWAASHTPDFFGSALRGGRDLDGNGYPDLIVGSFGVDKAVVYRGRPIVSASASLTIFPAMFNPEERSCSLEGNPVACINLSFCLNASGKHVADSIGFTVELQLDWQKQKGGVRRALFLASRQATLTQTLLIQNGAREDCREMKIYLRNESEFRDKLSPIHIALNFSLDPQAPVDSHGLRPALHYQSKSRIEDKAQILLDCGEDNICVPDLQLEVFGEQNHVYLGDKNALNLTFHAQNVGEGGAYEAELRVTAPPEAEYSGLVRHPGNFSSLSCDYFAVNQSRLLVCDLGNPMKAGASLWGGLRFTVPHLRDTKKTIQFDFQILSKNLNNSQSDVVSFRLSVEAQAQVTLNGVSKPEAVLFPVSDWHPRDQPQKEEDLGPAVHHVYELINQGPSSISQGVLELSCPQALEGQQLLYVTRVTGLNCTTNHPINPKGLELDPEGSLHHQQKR
T1 sequence (P08648 895-1049 limits assumed): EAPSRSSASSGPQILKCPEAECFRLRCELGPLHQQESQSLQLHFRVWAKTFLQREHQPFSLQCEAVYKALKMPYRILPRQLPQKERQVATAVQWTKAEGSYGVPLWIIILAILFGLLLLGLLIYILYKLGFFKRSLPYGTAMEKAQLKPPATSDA

Compound | IC50 [1] | IC50 [2] | IC50 [3] | IC50 [4] | IC50 [5] | also measured
O=C(CO[C@@H]1C[C@@H](CNc2ccccn2)N(C(=O)OCc2ccccc2)C1)NC[C@H](NC(=O)c1ccccc1)C(=O)O | 155 nM | 140 nM |  |  |  | 
Cc1cc(C)c(S(=O)(=O)N[C@@H](CNC(=O)CO[C@H]2CN[C@H](CNc3ccccn3)C2)C(=O)O)c(C)c1 | 286 nM |  |  |  |  | 
COC(=O)N1C[C@H](OCC(=O)NC[C@H](NS(=O)(=O)c2c(C)cc(C)cc2C)C(=O)O)C[C@H]1CNc1ccccn1 | 15 nM | 9 nM |  |  |  | 
Cc1cc(C)c(S(=O)(=O)N[C@@H](CNC(=O)CO[C@@H]2C[C@@H](CNc3ccccn3)N(C(=O)CC(C)(C)C)C2)C(=O)O)c(C)c1 | 6 nM | 36 nM | 8000 nM | 245 nM |  | remaining at 1 h, 1 µM [6]: 70%
Cc1cc(C)c(S(=O)(=O)N[C@@H](CNC(=O)CO[C@@H]2C[C@@H](CNc3ccccn3)N(C(=O)CCc3ccccc3)C2)C(=O)O)c(C)c1 | 25 nM | 38 nM |  |  |  | 
Cc1cc(C)c(S(=O)(=O)N[C@@H](CNC(=O)CO[C@@H]2C[C@@H](CNc3cccc(C)n3)N(C(=O)OCc3ccccc3)C2)C(=O)O)c(C)c1 | 231 nM | 21 nM |  |  |  | 
COc1ccnc(NC[C@@H]2C[C@@H](OCC(=O)NC[C@H](NS(=O)(=O)c3c(C)cc(C)cc3C)C(=O)O)CN2C(=O)CC(C)(C)C)c1 | 0.9 nM | 4 nM | 11000 nM | 29 nM |  | 
O=C(CO[C@@H]1C[C@@H](CNc2ccccn2)N(C(=O)OCc2ccccc2)C1)NC[C@H](NS(=O)(=O)c1ccccc1)C(=O)O | 86 nM | 6.3 nM | 12000 nM | 260 nM |  | 
COc1ccnc(NC[C@@H]2C[C@@H](OCC(=O)NC[C@H](NC(=O)C3(C)CCCCC3)C(=O)O)CN2C(=O)CC(C)(C)C)c1 | 0.55 nM | 980 nM | > 50000 nM | 4300 nM | 50000 nM | 
Cc1cc(C)c(C(=O)N[C@@H](CNC(=O)CO[C@@H]2C[C@@H](CNc3ccccn3)N(C(=O)CC(C)(C)C)C2)C(=O)O)c(C)c1 | 1.6 nM | 16000 nM | > 50000 nM | > 50000 nM |  | 
Cc1cc(C)c(S(=O)(=O)N[C@@H](CNC(=O)CO[C@@H]2C[C@@H](CNc3ccccn3)N(CCCc3ccccc3)C2)C(=O)O)c(C)c1 | 670 nM |  |  |  |  | 
CC(C)(C)CC(=O)N1C[C@H](OCC(=O)NC[C@H](NC(=O)C2(C)CCCCC2)C(=O)O)C[C@H]1CNc1ccccn1 | 1.4 nM | 1600 nM | > 50000 nM | 2300 nM |  | 
CC1(C(=O)N[C@@H](CNC(=O)CO[C@@H]2C[C@@H](CNc3ccccn3)N(C(=O)OCc3ccccc3)C2)C(=O)O)CCCCC1 | 1.7 nM | 880 nM | > 50000 nM | 550 nM |  | 

Second part, led by results:

IC50 [1] | IC50 [2] | IC50 [3] | IC50 [4] | IC50 [5] | Compound | also measured
445 nM |  |  |  |  | Cc1cc(C)c(S(=O)(=O)N[C@@H](CNC(=O)CO[C@@H]2C[C@@H](CNc3cc(Cl)ccn3)N(C(=O)OCc3ccccc3)C2)C(=O)O)c(C)c1 | 
0.8 nM | 690 nM | > 50000 nM | 3100 nM | 30000 nM | COc1ccnc(NC[C@@H]2C[C@@H](OCC(=O)NC[C@H](NC(=O)C3(C)CCCCC3)C(=O)O)CN2C(=O)OCc2ccccc2)c1 | 
0.54 nM | 3400 nM | 50000 nM | 2700 nM | 20000 nM | COc1ccnc(NC[C@@H]2C[C@@H](OCC(=O)NC[C@H](NC(=O)c3c(C)cc(C)cc3C)C(=O)O)CN2C(=O)OCc2ccccc2)c1 | 
1.1 nM | 2.4 nM | 7.7 nM | 19 nM |  | COc1ccnc(NC[C@@H]2C[C@@H](OCC(=O)NC[C@H](NS(=O)(=O)c3c(C)cc(C)cc3C)C(=O)O)CN2C(=O)OCc2ccccc2)c1 | 
3.5 nM | 30000 nM | > 50000 nM | 30000 nM | 36000 nM | Cc1cc(C)c(C(=O)N[C@@H](CNC(=O)CO[C@@H]2C[C@@H](CNc3ccccn3)N(C(=O)OCc3ccccc3)C2)C(=O)O)c(C)c1 | Selectivity ratio [7]: 10000; Selectivity ratio [8]: 10000; Selectivity ratio [9]: 10000; Selectivity ratio [10]: 10000
0.55 nM | 3300 nM | > 50000 nM | 6800 nM | 13000 nM | COc1ccnc(NC[C@@H]2C[C@@H](OCC(=O)NC[C@H](NC(=O)c3c(C)cc(C)cc3C)C(=O)O)CN2C(=O)CC(C)(C)C)c1 | IC50 [11]: 50 nM
 | 16 nM |  | 330 nM | > 200000 nM | Cc1cc(C)c(S(=O)(=O)N[C@@H](CNC(=O)CO[C@@H]2C[C@@H](CNc3ccccn3)N(C(=O)OCc3ccccc3)C2)C(=O)O)c(C)c1 | remaining at 1 h, 1 µM [6]: 43%
